Assay results collected from several papers.
Compare with care: the assays were run in different laboratories.
Target: Serine/threonine-protein kinase VRK2 (VRK2, Homo sapiens, UniProt Q86Y07)

| SMILES | test | system | setting | endpoint | value |
| --- | --- | --- | --- | --- | --- |
| O=C(Nc1cnc(Oc2ccc(F)cc2)nc1)N1CCc2ncccc2[C@@H]1c1ccc(F)cc1 | cell-free assay, competition with immobilised ligand |  | 1 µM | remaining binding | 100% |
| Cc1sc(C(=O)NC2COC2)cc1-n1cc(NC(=O)Nc2c(F)cccc2Cl)cn1 | enzyme activity, inhibitor |  | 10 µM | remaining activity | 102% |
| COc1ccc2c(O[C@@H]3C[C@H]4C(=O)N[C@]5(C(=O)O)CC5/C=C\CCCCC[C@H](NC(=O)OC5CCCC5)C(=O)N4C3)cc(-c3csc(NC(=O)C(C)C)n3)nc2c1C (stereo partly drawn) | cell-free assay, competition with immobilised ligand |  | 1 µM | remaining binding | 79% |
| CCCS(=O)(=O)Nc1ccc(F)c(C(=O)c2c[nH]c3ncc(-c4ccc(Cl)cc4)cc23)c1F | enzyme activity, inhibitor |  | 1 µM | inhibition | < 10% |
| CN1CC(Oc2cnc(C#N)cc2-c2ccn3nc(NC(=O)C4CC4)cc3c2)C1 | enzyme activity, inhibitor |  | 1 µM | inhibition | -9% |
| CC1(C)NC(=O)c2[nH]c3c(Cl)c(Cl)ccc3c2C1C#N (stereo not drawn) | thermal stability, DSF |  | 10 µM | ΔTm | -0.1 °C |
| CNC(=O)c1cc(Oc2ccc(NC(=O)Nc3ccc(Cl)c(C(F)(F)F)c3)cc2)ccn1 | enzyme activity, inhibitor |  | 10 µM | inhibition | -16% |
| Cn1c2c(c3ccccc31)C(C#N)C(C)(C)NC2=O (stereo not drawn) | thermal stability, DSF |  | 10 µM | ΔTm | 0.2 °C |
| C[C@H](c1ccc(F)cc1)N(Cc1cccc(C(=O)O)c1)C(=O)c1cnc2ccccc2c1 | cell-free assay, competition with immobilised ligand |  | 1 µM | remaining binding | 100% |
| CC(C)(C)c1nc2c(s1)c1nc(N)ncc1c1ccc(NS(=O)(=O)c3c(F)cccc3F)c(F)c12 | enzyme activity, inhibitor, radiometric |  | 1 µM | remaining activity | 116% |
| COc1ccc2c(c1)O[C@H](c1ccc(OC)c(OC)c1)C[C@@H]2NC(=O)C1(c2ccc3c(c2)OC(F)(F)O3)CC1 | cell-free assay, competition with immobilised ligand |  | 1 µM | remaining binding | 82% |
| Cc1ccc(NC(=O)c2ccc(C)c(C(F)(F)F)c2)cc1C#Cc1nn(C2CCC(O)CC2)c2ncnc(N)c12 (stereo not drawn) | cell-free assay |  | 10 µM | remaining signal | 85% |
| CN(C)C(=O)Cn1cc(-c2nc([C@@](C)(c3ccc(-c4cnc(N)nc4)cc3)C3CC3)no2)cn1 | cell-free assay, competition with immobilised ligand |  | 1 µM | remaining binding | 92% |
| Cc1ccc(Nc2nccc(N(C)c3ccc4c(C)n(C)nc4c3)n2)cc1S(N)(=O)=O | enzyme activity, inhibitor |  | 10 µM | inhibition | -18% |
| CCN1CCN(Cc2ccc(NC(=O)c3ccc(C)c(Oc4ccnc5[nH]ccc45)c3)cc2C(F)(F)F)CC1 | target engagement in cells, inhibitor, chemoproteomics | Huh-7 | 1 µM | inhibition | -14.2% |
| Nc1ncnc2occ(-c3ccc(NC(=O)Nc4cc(C(F)(F)F)ccc4F)cc3)c12 | cell-free assay, inhibitor |  | 20 µM | remaining signal | 2.4% |
| Cn1c2c(c3ccc(Cl)c(Cl)c31)C(C#N)C1(CCNCC1)NC2=O (racemic) | thermal stability, DSF |  | 10 µM | ΔTm | 0.3 °C |
| FC(F)(F)c1ccc2c(c1)nc(-c1cccnc1)n2C1CC1 | cell-free assay, competition with immobilised ligand |  | 1 µM | remaining binding | 100% |
| Cn1c2c(c3ccc(Cl)c(Cl)c31)C(C#N)C(C)(C)NC2=O (stereo not drawn) | thermal stability, DSF |  | 10 µM | ΔTm | 0.8 °C |
| CCCOc1ccc(OC)c(F)c1C(=O)c1ccc(C(=O)N[C@@H]2CNC[C@H]2NC(=O)c2ccc3[nH]ncc3c2)cc1 | enzyme activity, inhibitor |  | 10 µM | remaining activity | 129% |
| CCC1(CC)NC(=O)c2c(c3ccc(Cl)c(Cl)c3n2C)C1C#N (stereo not drawn) | thermal stability, DSF |  | 10 µM | ΔTm | 0.1 °C |
| CCN(CC)CCNC(=O)c1c(C)[nH]c(/C=C2\C(=O)Nc3ccc(F)cc32)c1C | enzyme activity, inhibitor |  | 10 µM | inhibition | -10% |
| Cn1c2c(Cl)c(Cl)ccc2c2cc[nH]c(=O)c21 | thermal stability, DSF |  | 10 µM | ΔTm | 0 °C |
| CS(=O)(=O)N1CCCC(NC(=O)[C@H](CCC2CCCCC2)NC(=O)c2ccc(CNC(=O)c3cnc4ccccn34)cc2)C1 (stereo partly drawn) | cell-free assay, competition with immobilised ligand |  | 0.1 µM | remaining binding | 76% |
